Source: ChEMBL document CHEMBL1136261, “Novel inhibitors of neuronal nitric oxide synthase with potent antioxidant properties” (Bioorg Med Chem Lett, 2003)

Assays:
[1] = molecular target: T1, Nitric oxide synthase 3 (Bos taurus) (UniProt P29473); experiment: Selectivity ratio for inhibition of Endothelial Nitric oxide synthase to that of Neuronal Nitric oxide synthase in rat
T1 sequence (whole entry): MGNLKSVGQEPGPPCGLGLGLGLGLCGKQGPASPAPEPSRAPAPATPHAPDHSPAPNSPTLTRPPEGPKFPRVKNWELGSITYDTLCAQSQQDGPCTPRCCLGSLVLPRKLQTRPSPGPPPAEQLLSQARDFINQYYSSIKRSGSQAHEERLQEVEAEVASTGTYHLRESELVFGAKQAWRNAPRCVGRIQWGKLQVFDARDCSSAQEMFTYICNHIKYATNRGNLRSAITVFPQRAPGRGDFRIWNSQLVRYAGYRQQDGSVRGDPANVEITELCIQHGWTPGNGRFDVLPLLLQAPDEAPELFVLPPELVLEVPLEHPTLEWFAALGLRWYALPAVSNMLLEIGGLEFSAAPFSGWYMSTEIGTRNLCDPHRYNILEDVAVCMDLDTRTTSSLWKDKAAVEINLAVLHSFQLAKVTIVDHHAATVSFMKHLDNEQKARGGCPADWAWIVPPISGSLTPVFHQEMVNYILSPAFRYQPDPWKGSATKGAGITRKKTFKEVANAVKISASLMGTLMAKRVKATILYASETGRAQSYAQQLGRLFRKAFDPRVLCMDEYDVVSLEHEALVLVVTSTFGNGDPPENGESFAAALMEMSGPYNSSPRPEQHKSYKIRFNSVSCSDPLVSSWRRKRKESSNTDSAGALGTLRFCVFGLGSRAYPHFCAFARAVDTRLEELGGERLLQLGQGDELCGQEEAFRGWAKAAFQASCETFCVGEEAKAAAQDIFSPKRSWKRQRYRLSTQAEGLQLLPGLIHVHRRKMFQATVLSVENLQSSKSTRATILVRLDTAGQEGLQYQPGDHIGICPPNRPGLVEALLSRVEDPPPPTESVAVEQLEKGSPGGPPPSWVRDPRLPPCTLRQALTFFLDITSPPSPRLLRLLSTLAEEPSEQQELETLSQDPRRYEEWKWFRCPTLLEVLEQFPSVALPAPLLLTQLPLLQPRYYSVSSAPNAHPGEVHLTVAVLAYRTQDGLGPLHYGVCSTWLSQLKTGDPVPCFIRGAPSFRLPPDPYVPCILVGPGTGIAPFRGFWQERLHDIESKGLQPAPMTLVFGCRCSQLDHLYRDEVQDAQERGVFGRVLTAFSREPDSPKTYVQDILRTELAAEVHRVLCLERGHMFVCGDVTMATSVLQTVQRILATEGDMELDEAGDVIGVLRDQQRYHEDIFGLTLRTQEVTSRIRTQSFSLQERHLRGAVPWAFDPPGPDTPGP
In short: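 Ratio of inhibitory activity on the two constitutive NOS isoforms, eNOS and nNOS. Inhibition on each isoform was measured as the effect on NOS conversion of [3H]L-arginine to [3H]L-citrulline.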

[2] = species: Rattus norvegicus; experiment: Antioxidant potency of compound was assessed for their ability to inhibit [Fe2+] induced lipid peroxidation in rat brain microsomes; Not active; format: functional
[3] = molecular target: T2, Nitric oxide synthase 1 (Rattus norvegicus, UniProt P29476); experiment: Inhibitory concentration tested against neuronal nitric oxide synthase (nNOS ) from rat cerebellum; format: tissue-based
T2 sequence (P29476 whole entry): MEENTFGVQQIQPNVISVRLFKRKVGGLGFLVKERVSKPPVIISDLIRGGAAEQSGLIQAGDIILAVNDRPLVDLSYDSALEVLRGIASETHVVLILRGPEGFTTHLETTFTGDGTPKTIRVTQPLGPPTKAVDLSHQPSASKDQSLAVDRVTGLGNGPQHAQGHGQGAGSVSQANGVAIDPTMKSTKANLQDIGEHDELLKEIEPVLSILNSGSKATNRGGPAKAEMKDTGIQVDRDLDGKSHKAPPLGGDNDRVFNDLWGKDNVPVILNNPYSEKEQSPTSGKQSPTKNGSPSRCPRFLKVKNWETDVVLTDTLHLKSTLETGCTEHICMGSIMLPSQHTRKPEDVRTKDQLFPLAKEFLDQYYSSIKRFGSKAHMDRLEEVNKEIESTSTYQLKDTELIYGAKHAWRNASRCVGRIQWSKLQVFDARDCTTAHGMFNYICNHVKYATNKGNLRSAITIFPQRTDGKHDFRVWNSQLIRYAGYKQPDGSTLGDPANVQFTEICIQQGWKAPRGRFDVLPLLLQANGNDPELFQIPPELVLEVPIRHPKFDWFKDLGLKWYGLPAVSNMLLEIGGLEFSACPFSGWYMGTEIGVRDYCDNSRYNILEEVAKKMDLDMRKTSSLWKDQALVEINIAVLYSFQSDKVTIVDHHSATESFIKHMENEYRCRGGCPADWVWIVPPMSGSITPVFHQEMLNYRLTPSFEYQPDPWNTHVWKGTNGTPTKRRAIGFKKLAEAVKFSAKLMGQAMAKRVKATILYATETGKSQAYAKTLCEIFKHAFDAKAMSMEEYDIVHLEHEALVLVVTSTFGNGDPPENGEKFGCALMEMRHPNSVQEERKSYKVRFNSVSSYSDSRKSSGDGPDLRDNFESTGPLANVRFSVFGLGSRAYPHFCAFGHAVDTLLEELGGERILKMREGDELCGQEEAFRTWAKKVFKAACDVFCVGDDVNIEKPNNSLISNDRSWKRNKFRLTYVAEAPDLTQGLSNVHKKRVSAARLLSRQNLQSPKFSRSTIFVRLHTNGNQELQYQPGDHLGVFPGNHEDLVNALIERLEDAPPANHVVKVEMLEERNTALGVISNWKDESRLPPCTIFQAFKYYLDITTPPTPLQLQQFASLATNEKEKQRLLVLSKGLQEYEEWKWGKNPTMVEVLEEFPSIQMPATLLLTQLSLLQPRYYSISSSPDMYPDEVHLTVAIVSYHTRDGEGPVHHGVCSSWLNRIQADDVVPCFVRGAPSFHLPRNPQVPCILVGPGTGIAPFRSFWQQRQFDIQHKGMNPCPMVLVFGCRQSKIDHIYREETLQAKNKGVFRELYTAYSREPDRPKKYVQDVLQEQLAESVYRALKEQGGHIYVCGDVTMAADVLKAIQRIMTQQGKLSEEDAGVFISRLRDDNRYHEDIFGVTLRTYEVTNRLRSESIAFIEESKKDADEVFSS

[4] = molecular target: T3, Nitric oxide synthase 3 (Bos taurus, UniProt P29473); experiment: Inhibitory concentration tested against bovine endothelial nitric oxide synthase (eNOS)
T3 sequence (P29473 whole entry): T1 sequence (whole entry)
In short: (§1)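 NOS activity measured as enzymatic conversion of [3H]L-arginine into [3H]L-citrulline; inhibition taken as the reduction of this conversion. Both constitutive isoforms (neuronal and endothelial) were assayed, and the nNOS/eNOS selectivity was calculated from the two results.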

[5] = species: Rattus norvegicus; experiment: Antioxidant potency of compound was assessed for their ability to inhibit [Fe2+] induced lipid peroxidation in rat brain microsomes; format: functional
[6] = molecular target: T2, Nitric oxide synthase 1; experiment: Inhibitory concentration tested against neuronal nitric oxide synthase (nNOS ) from rat cerebellum; Not active; format: tissue-based; in short: as §1
[7] = molecular target: T3, Nitric oxide synthase 3; experiment: Inhibitory concentration tested against bovine endothelial nitric oxide synthase (eNOS); Not active; in short: as §1

| Compound | Selectivity ratio [1] | IC50 [3] [µM] | IC50 [4] [µM] | IC50 [5] [µM] | IC50 [6] | IC50 [7] | IC50 [2] |
| --- | --- | --- | --- | --- | --- | --- | --- |
| Cl.Cl.Cl.N=C(Nc1ccc(CCNCc2cccc(Cl)c2)cc1)c1cccs1 | 60 | 0.12 | 7.2 |  |  |  | Not Active |
| CC(C)(C)c1cc(CCNCc2cccc(NC(=N)c3cccs3)c2)cc(C(C)(C)C)c1O | 11.1 |  |  | 2.4 |  |  |  |
| CC(C)(C)c1cc(CCCNCc2cccc(NC(=N)c3cccs3)c2)cc(C(C)(C)C)c1O | 10.4 | 0.47 | 4.9 | 0.4 |  |  |  |
| Cc1cc(C(C)(C)C)c(O)c(C(C)(C)C)c1 [BUTYLATED HYDROXYTOLUENE] |  |  |  | 32.5 | Not Active | Not Active |  |
| N=C(Nc1cccc(CN)c1)c1cccs1 | 484 | 0.05 | 24.2 |  |  |  |  |
| N=C(Nc1ccc(CCN)cc1)c1cccs1 | 312 | 0.08 | 25 |  |  |  |  |

The next lines start with results.

| Selectivity ratio [1] | IC50 [3] [µM] | IC50 [4] [µM] | IC50 [5] [µM] | IC50 [6] | IC50 [7] | Compound | IC50 [2] |
| --- | --- | --- | --- | --- | --- | --- | --- |
| > 5.5 | 18 | > 100 |  |  |  | N/C(=N/c1ccc(N)cc1)c1cccs1 |  |
| 195 | 0.2 | 37.1 |  |  |  | N=C(Nc1ccc(CN)cc1)c1cccs1 |  |
|  | 1.4 | 15.5 |  |  |  | CC(C)(C)c1cc(CCNCc2cccc(N=C(N)c3cccs3)c2)cc(C(C)(C)C)c1O |  |
| 67.5 | 0.12 | 8.1 | 0.4 |  |  | CC(C)c1cc(CCCNCc2cccc(NC(=N)c3cccs3)c2)cc(C(C)C)c1O |  |
| 9.8 | 1.6 | 15.7 | 4.9 |  |  | CC(C)(C)c1cc(CNCc2cccc(NC(=N)c3cccs3)c2)cc(C(C)(C)C)c1O |  |
| 6.3 | 2.2 | 13.9 |  |  |  | N=C(Nc1ccccc1)c1cccs1 |  |
